Assay results published in ChEMBL document CHEMBL1212887, “Design, synthesis, and biological evaluation of prenylated chalcones as 5-LOX inhibitors” (Bioorg Med Chem, 2010).

Experiments:
[1] = system: MCF7; assay: Cytotoxicity against human MCF7 cells after 24 hrs by MTT assay; assay type: functional; conditions: MCF7, 24 h
In short: (§1)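 Cells kept at 37 °C in humidified 5% CO2 and seeded at 5 × 10³ cells/well the day before. They were PBS-washed, given fresh medium, then exposed to test compounds (0.1–100 µM) for 24 h. MTT (5 mg/mL in PBS) was then added for 4 h at 37 °C. Formazan was dissolved in DMSO and OD read at 570 nm. Each concentration was run in three experiments, three replicates each.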

[2] = system: COLO 205; assay: Cytotoxicity against human COLO205 cells after 24 hrs by MTT assay; assay type: functional; conditions: COLO 205, 24 h; in short: as §1
[3] = target: 5-lipoxygenase (Solanum tuberosum); assay: Inhibition of 5-lipoxygenase
[4] = system: HaCaT; assay: Cytotoxicity against human HaCaT cells at up to 100 uM after 24 hrs by MTT assay; assay type: cell-based; in short: as §1

SMILES	IC50 [3]	GI50 [1]	GI50 [2]	Activity [4]
COc1cccc(/C=C/C(=O)c2ccc(OCC=C(C)C)cc2O)c1OC	> 100 µM	> 100 µM	> 100 µM	
COc1ccc(/C=C/C(=O)c2ccc(OCC=C(C)C)cc2O)c(OC)c1OC	> 100 µM	> 100 µM	> 100 µM	
COc1ccc(/C=C/C(=O)c2ccc(OCC=C(C)C)cc2O)cc1OC	> 100 µM	> 100 µM	> 100 µM	
COc1cc(/C=C/C(=O)c2ccc(OCC=C(C)C)cc2O)cc(OC)c1OC	> 100 µM	81 µM	96 µM	
COc1ccc(/C=C/C(=O)c2ccc(OCC=C(C)C)cc2OCC=C(C)C)cc1		67.5 µM	97 µM	
COc1cccc(/C=C/C(=O)c2ccc(OCC=C(C)C)cc2OCC=C(C)C)c1OC		73 µM	99 µM	
COc1ccc(/C=C/C(=O)c2ccc(OCC=C(C)C)cc2O)cc1	> 100 µM	97.5 µM	> 100 µM	

Second part, led by results:

IC50 [3]	SMILES	GI50 [1]	GI50 [2]	Activity [4]
49 µM	COc1ccc(/C=C/C(=O)c2ccc(OCC=C(C)C)cc2OCC=C(C)C)c(OC)c1OC	92 µM	> 100 µM	
9 µM	COc1ccc(/C=C/C(=O)c2ccc(OCC=C(C)C)cc2OCC=C(C)C)cc1OC	66.5 µM	90 µM	
4 µM	COc1cc(/C=C/C(=O)c2ccc(OCC=C(C)C)cc2OCC=C(C)C)cc(OC)c1OC	9 µM	78 µM	Non-toxic
